Compounds with a hit are over-represented: about 2.5% of the library has one in this group of screens.
TDP2 absorb = TDP2 (human) inhibition, absorbance primary screen; O95551; inhibition, % at 12.8 µM; recombinant TDP2, T5PNP hydrolysis, p-nitrophenol absorbance 415 nm; actives 0.34% (n = 370,000); AID 720702;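 active = inhibition above the mean of all tested compounds plus 3 SD, set per campaign, cut at about 25% in these data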
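System: recombinant human TDP2 / Amount: 120 nM TDP2 per well / Also added: 5 mM T5PNP chromogenic substrate / Doses: 12.8 µM single point, 1% DMSO / Incubation: 2 h at 37 °C / Detection: p-Nitrophenol epi absorbance / Evaluation: % inhibition relative to enzyme-containing and enzyme-free wells / Repeats: singlicate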
E coli Lon inh = inhibits E. coli Lon protease; P0A9M0; purified E. coli Lon protease, fluorescence polarization; inhibition, % at 7.94 µM; actives 0.42% (n = 360,000); in the data active = inhibition above about 13%, passing the limit was not always enough
PRMT1 FP inh = blocks human protein arginine methyltransferase 1 | Q99873 | recombinant PRMT1, activity-based probe fluorescence polarization | actives 1.3% (n = 370,000) | inhibition, % at 2.79 µM;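 active = inhibition above about 21% made by adding two undisclosed values, limit read from the data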
Target sequence (Q99873 whole entry, looked up): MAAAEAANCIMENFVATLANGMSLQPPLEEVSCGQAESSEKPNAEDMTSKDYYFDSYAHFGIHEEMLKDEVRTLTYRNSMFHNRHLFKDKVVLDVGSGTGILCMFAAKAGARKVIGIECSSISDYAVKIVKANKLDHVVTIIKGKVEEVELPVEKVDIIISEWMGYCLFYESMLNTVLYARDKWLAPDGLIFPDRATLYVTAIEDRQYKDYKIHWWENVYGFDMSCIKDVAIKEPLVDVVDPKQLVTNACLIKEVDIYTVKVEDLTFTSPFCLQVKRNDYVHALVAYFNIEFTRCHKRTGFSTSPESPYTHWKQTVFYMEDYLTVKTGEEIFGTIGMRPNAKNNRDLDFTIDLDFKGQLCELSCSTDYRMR
GSTO1 inh = counter-screen for RBBP9 inhibitors: inhibitors of human GSTO1. AID 1974. P78417. actives 1.1% (n = 300,000). recombinant GSTO1, activity-based probe fluorescence polarization. inhibition, % at 5.96 µM;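 active = inhibition above the campaign mean inhibition plus 3 SD, cut at about 35% in these data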
PAD4 inh = blocks human protein arginine deiminase 4; Q9UM07; recombinant PAD4, RCA probe fluorescence polarization; inhibition, % at 6.36 µM; actives 0.41% (n = 330,000);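 active = percent inhibition above a cutoff equal to the mean of all tested compounds plus 3 SD, cut at about 15% in these data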
PRMT1 inh conf = confirmation of human PRMT1 inhibitors; shares compounds with PRMT1 FP inh; recombinant His-PRMT1, activity-based probe fluorescence polarization; inhibition, % at 2.79 µM; actives 42% (n = 3,300);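 active = mean inhibition across replicates above the hit cutoff derived for the earlier primary screen, cut at about 22% in these data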
TDP2 inh conf = confirmation of human TDP2 inhibitors | actives 22% (n = 1,100) | shares compounds with TDP2 absorb | recombinant human TDP2, absorbance read-out | inhibition, % at 12.8 µM; in the data active = inhibition above about 25%
Large screens that a line does not name were inactive (follow-up assays come after a bar, where shown).

COc1ccc(OC)c(N2C(=O)/C(=C/c3ccco3)C(=O)NC2=S)c1	none (no result: TDP2 absorb, E coli Lon inh, PRMT1 FP inh)
CCOC(=O)C1SC2(C(F)F)CC1(O)c1c(c(OC)c3occc3c1OC)O2 (stereo not drawn)	PRMT1 FP inh 28.7 | PRMT1 inh conf inactive
Cc1nn(CCC#N)c2c1P(=S)(N1CCCC1)OC(c1ccc(F)cc1)=N2 (stereo not drawn)	PRMT1 FP inh 76.6 | PRMT1 inh conf 43.6
COc1ccc(OC)c(N2C(=O)NC(=O)/C(=C/c3ccc([N+](=O)[O-])s3)C2=O)c1	PRMT1 FP inh 27.6 | PRMT1 inh conf 57.5
CCN(CC(=O)Nc1ccc(NC(C)=O)cc1)C(=O)CSC(c1ccccc1)c1ccccc1	none (no result: GSTO1 inh)
O=C1CC(=O)N(Cc2ccccc2)C(=S)N1	TDP2 absorb 32.3, PRMT1 FP inh 32.4 | PRMT1 inh conf inactive | TDP2 inh conf inactive
COP(=O)(OC)C(NC(=O)C(C)(C)C)=C(Cl)Cl	none
CC1CCCCC1NC1CCN(C)CC1 (stereo not drawn)	none
NNc1n[nH]c(=S)n1N	TDP2 absorb 32.9 | TDP2 inh conf inactive
COC1CCCCC1NCCc1ccccc1 (stereo not drawn)	TDP2 absorb 25.9 | TDP2 inh conf inactive
Cc1cccc(C)c1-n1nnnc1C(c1cccc2ccccc12)N1CCC2(CC1)C(=O)NCN2c1ccccc1 (stereo not drawn)	none (no result: GSTO1 inh, PAD4 inh)
COc1cc(/C=C2\C(=O)NC(=O)N(c3ccccc3)C2=O)c([N+](=O)[O-])cc1OC	TDP2 absorb 24.9 (no result: GSTO1 inh, PAD4 inh) | TDP2 inh conf inactive
Cc1ccc(-n2c(C)cc(/C=C3/C(=O)NC(=O)N(Cc4ccco4)C3=O)c2C)cc1	none
COc1cc(/C=C2\C(=O)NC(=O)N(c3ccccc3)C2=O)cc(OC)c1O	none
O=C(NCCN1CCC2(CC1)C(=O)NCN2c1ccccc1)c1cccs1	none (no result: E coli Lon inh, GSTO1 inh, PAD4 inh)
CCC(=NCc1cccnc1)c1c(O)n(C2CCCCC2)c(=O)[nH]c1=O	none
O=c1[nH]c(=O)n(C2CCCCC2)c(O)c1C1NCCc2ccccc21 (stereo not drawn)	PRMT1 FP inh 28.0 | PRMT1 inh conf inactive
CCN(CC)S(=O)(=O)c1cc(NC(=O)C(C)N2CC=C(c3ccccc3)CC2)ccc1C (stereo not drawn)	none
Cc1cc(/C=C2\C(=O)NC(=O)N(Cc3ccco3)C2=O)c(C)n1-c1ccc(O)cc1	PRMT1 FP inh 28.6 | PRMT1 inh conf inactive
O=S(=O)(c1ccc(Cl)cc1)N1CN2CCN(C2)C1	none
CC/C(=N\NC(=S)Nc1ccccc1)c1c(O)[nH]c(=O)[nH]c1=O	PRMT1 FP inh 45.3 | PRMT1 inh conf 46.1
O=c1c2ccccc2nc(/C=C/c2ccccc2F)n1-c1ccccc1O	none
O=c1c2ccccc2nc(/C=C/c2ccccc2O)n1-c1ccccc1O	TDP2 absorb 30.1 | TDP2 inh conf inactive
Cc1c(O)ccc(C(=O)CN2CC(C)OC(C)C2)c1O (stereo not drawn)	none
O=C1NC(=O)C(=Cc2ccc3c(c2)OCO3)C(=O)N1	PRMT1 FP inh 24.8 (no result: E coli Lon inh) | PRMT1 inh conf inactive
CC(ON1CC1(C(F)(F)F)C(F)(F)F)(C(N)=O)C(N)=O (stereo not drawn)	none
Cc1cc(/C=C2\C(=O)NC(=O)N(Cc3ccccc3)C2=O)c(C)n1-c1ccc(Cl)c(C(=O)O)c1	PRMT1 FP inh 27.7 | PRMT1 inh conf inactive
C/C(=N\NC(=O)c1ccccc1O)c1c(O)n(Cc2ccccc2)c(=O)[nH]c1=O	TDP2 absorb 27.9 | TDP2 inh conf inactive
CCC1(c2ccc(N)cc2)CCC(=O)NC1=O (stereo not drawn)	none
CN1CCCC2c3ccccc3CCC21 (stereo not drawn)	none (no result: GSTO1 inh, PAD4 inh)
